HKDC1 inhibitor: blocks human hexokinase HKDC1 activity. actives 0.16% (n = 340,000). inhibition, % at 20 µM. AID 493160. recombinant HKDC1, G6PDH/diaphorase resazurin coupled fluorescence. Q2TB90;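 active means inhibition above about 35% when tested at 20 µM, limit read from the data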;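 further: plate controls were DMSO wells with enzyme for no effect and DMSO wells lacking enzyme for full effect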
Target sequence (Q2TB90 whole entry, looked up): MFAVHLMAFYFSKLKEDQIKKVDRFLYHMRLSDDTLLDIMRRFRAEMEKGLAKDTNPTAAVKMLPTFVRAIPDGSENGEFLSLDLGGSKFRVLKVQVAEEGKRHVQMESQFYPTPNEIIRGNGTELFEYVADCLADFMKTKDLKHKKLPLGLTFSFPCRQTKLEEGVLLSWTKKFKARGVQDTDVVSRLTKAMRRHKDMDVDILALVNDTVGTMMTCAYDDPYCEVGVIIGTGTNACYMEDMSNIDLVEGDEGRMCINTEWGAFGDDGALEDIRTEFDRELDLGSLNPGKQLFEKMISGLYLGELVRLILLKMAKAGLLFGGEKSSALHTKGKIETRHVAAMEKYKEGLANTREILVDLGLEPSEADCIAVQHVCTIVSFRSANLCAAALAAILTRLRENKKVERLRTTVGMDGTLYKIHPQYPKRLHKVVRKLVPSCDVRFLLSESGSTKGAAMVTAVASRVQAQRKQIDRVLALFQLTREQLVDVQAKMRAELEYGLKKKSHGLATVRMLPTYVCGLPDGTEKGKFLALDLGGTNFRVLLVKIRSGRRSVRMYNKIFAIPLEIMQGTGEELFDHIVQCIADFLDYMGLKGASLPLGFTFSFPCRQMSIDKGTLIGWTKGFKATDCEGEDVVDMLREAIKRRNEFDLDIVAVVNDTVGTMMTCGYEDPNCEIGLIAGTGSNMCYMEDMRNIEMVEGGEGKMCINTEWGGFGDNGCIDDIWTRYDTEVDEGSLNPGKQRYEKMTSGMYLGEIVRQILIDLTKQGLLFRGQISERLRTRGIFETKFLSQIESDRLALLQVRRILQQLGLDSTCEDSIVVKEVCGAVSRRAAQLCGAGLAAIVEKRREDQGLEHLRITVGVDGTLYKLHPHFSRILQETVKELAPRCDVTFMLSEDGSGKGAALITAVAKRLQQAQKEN
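Assay system: in-house recombinant HK5 (HKDC1) enzyme. Input: HKDC1 at 5 µg/mL. Medium: Tris pH 8.0 buffer with MgCl2, Tween-20, BSA, BME. Dosing: single 20 µM dose. Schedule: 90 min reaction incubation at room temperature, dark. Signal: resazurin-to-resorufin fluorescence via G6PDH and diaphorase coupling, 525/613 nm. Controls: DMSO-enzyme wells negative, buffer-substituted wells positive.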
G6PDH counter: inhibits Leuconostoc G6PDH, flagging false hits in G6PDH-based assays | actives 0.12% (n = 200,000) | AID 1020 | inhibition, % at 5 µM | Purified L. mesenteroides G6PDH, diaphorase/resazurin coupled fluorescence, 45 min; in the data active means inhibition above about 50%
Diaphorase inh: inhibits diaphorase or chemically oxidizes, flagging diaphorase assay artifacts. actives 0.69% (n = 190,000). inhibition, % at 20 µM. diaphorase resazurin-to-resorufin fluorescence, NADH, 16 min; bacterial (C. kluyveri) enzyme, not human. AID 1217;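 active means primary screen inhibition at 20 µM above a set limit, cut at about 50% in these data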;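 further: plate controls were DMSO with full reaction for no effect and wells lacking NADH for full effect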
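Assay system: diaphorase enzyme from Clostridium kluyveri; Input: enzyme working solution with 0.14 U/mL diaphorase; Timing: 16 min at room temperature; Technique: resorufin fluorescence, excitation 544 nm, emission 590 nm; Benchmarks: positive control minus NADH, DMSO neutral control.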
PfGluPho inh: PfG6PD (Plasmodium falciparum) enzyme inhibition; PfGluPho enzyme, NADPH resazurin-diaphorase fluorescence; inhibition, % at 20 µM; actives 0.78% (n = 350,000);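 active means inhibition reaching at least a set limit at 20 µM in the primary screen, cut at about 59% in these data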;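 further: 0% = DMSO wells with substrate and 100% = DMSO wells lacking glucose-6-phosphate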
Tb hexokinase: T. brucei hexokinase 1 inhibition; recombinant TbHK1, G6PDH-coupled NADH A340; actives 0.11% (n = 220,000); AID 1430; inhibition, % at 10 µM;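 active means inhibition of 50% or more in the single-dose primary screen; inactive means inhibition below 50%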
PfG6PD confirm: PfG6PD inhibition, single-dose confirmed; shares compounds with PfGluPho inh; recombinant PfGluPho, NADPH-diaphorase-resazurin fluorescence; inhibition, % at 20 µM; actives 34% (n = 2,400); AID 504753;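 active means inhibition of at least 50% at 20 µM in any single replicate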;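 further: 0% = DMSO with substrate and 100% = DMSO lacking glucose-6-phosphate substrate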
Diaphorase 10uM: counter-screen for P. falciparum G6PD inhibitors: diaphorase inhibitors, oxidizers; shares compounds with PfGluPho inh; diaphorase-coupled resazurin reduction, fluorescence, NADPH 10 uM; inhibition, % at 20 µM; actives 39% (n = 820);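 active means average inhibition reaching 50% or more with the compound at 20 µM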;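 further: resorufin red fluorescence formed as diaphorase reduces resazurin using NADPH; 0% = DMSO with enzyme and 100% = DMSO without enzyme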
Diaphorase 30uM: counter-screen for P. falciparum G6PD inhibitors: diaphorase inhibitors, oxidizers; shares compounds with PfGluPho inh; Diaphorase/resazurin coupled assay, resorufin fluorescence, 30 uM NADPH; inhibition, % at 20 µM; actives 29% (n = 820); AID 504863;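 active means inhibition averaging 50% or more, tested at 20 µM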;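 further: 0% = DMSO with enzyme and 100% = DMSO wells lacking diaphorase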
* = called active by the depositor; . = no result shown. Shown are actives, neighbours in structure and some others; about 1.2% of the full set was active somewhere.

SMILES	HKDC1 inhibitor	G6PDH counter	Diaphorase inh	PfGluPho inh	Tb hexokinase	PfG6PD confirm	others
C[C@]12CC[C@H](O)CC1=CCC1C2CC[C@@]2(C)C1CC[C@@H]2NCc1ccccc1 (stereo partly drawn)	.	.	.	2.9	.	.
CC(Nc1cc(N2CCN(S(=O)(=O)N(C)C)CC2)ccc1[N+](=O)[O-])c1ccccc1 (stereo not drawn)	-0.2	14.3	21.0	88.2*	-6.2	23.5
COc1ccc(C2Nc3cccc4cccc(c34)N2)cc1	7.7	11.5	51.9*	69.4*	-9.3	36.8
C=CCNC(=S)Nc1ccccc1-c1nnc2n1CCCCC2	-7.4	.	.	3.5	.	.
Cc1ccc(NC(=S)N2CCC(NC(=O)c3ccco3)CC2)cc1C	-10.0	.	.	7.5	.	.
O=C(N/C(=C/c1cccc(Br)c1)C(=O)N1CCCCC1)c1ccco1	.	.	.	41.8	.	.
CCCCc1ccc(-c2csc(/C(C#N)=C\c3ccc(C)o3)n2)cc1	6.3	1.0	26.2	-7.0	10.7	.
Cc1ccc(NC(=O)c2cc(N3C(=O)C=CC3=O)ccc2Cl)cc1C	13.9	12.8	19.8	77.3*	6.9	80.6*	Diaphorase 10uM=0.4;Diaphorase 30uM=-7.6
O=C(CSc1nc(-c2ccccc2)nc2c1Cc1ccccc1O2)Nc1ccc(C(=O)O)cc1	32.2	-1.4	42.0	-36.0	13.3	.
COc1ccc(Nc2nnc(SCc3cc(=O)n4ccsc4n3)s2)cc1	15.1	7.6	28.6	82.1*	-23.9	47.4
O=C(COc1cc2oc(=O)c3c(c2cc1Cl)CCC3)Nc1ccc(CN2CCOCC2)cc1	0.1	.	.	-4.0	.	.
Cc1ccc([C@@H]2CC=C(C(=O)O)[C@H](c3ccc(Cl)cc3)N2S(=O)(=O)c2ccccc2C)cc1	6.9	.	.	-46.0	.	.
Cc1ccc(NC(=O)C2Cc3ccccc3CN2C(=O)c2ccccc2)cc1Cl (stereo not drawn)	-1.5	2.4	15.4	94.4*	0.4	32.2
O=C(CNC(=O)c1cccs1)NCC(=O)OCC(=O)c1ccc([N+](=O)[O-])cc1	14.2	13.9	5.6	67.1*	17.4	62.9*	Diaphorase 10uM=3.2;Diaphorase 30uM=-2.1
c1cc(CNc2ccc3c(c2)OCO3)ccn1	22.5	-28.1	32.3	61.2*	-0.6	53.2*	Diaphorase 10uM=15.0;Diaphorase 30uM=11.4
Oc1ccc(-c2csc(Nc3ncccn3)n2)c(O)c1	-11.2	0.2	13.9	25.2	-14.9	.
CN1CCc2cccc3c2C1Cc1ccc(O)c(O)c1-3 (stereo not drawn)	4.0	.	.	64.0*	.	46.3
Cc1ccc(/C=N/NC(=O)CSCc2ccc(Cl)cc2)cc1	7.2	-6.2	12.0	59.4*	-3.8	11.5
O=C1CCCC2=C1C(c1ccccc1)C1C(=O)c3ccccc3C1=N2 (stereo not drawn)	-4.4	13.2	20.3	30.2	30.3	.
COc1ccc(CN2C(=O)C(CC(=O)NC3CC3)CC(C(=O)N(C)C)=C2C)cc1 (stereo not drawn)	.	.	.	-8.2	.	.
O=C(NC1CCCCCCC1)NC1CCCCC1	1.3	6.6	1.7	3.1	-3.1	.
CCOC(=O)c1cc(-c2ccccc2)sc1NC(=O)c1ccc(OC)c(OC)c1	-12.5	11.9	13.4	78.5*	-20.0	46.9
Nn1cnnc1N/N=C\c1ccc(-c2ccccc2[N+](=O)[O-])o1	-2.4	19.2	87.9*	80.5*	4.0	53.4*	Diaphorase 10uM=73.6*;Diaphorase 30uM=56.5*
C[C@@H]1CCCCO[C@H](CN(C)C(=O)Nc2cccc3ccccc23)[C@@H](C)CN([C@H](C)CO)C(=O)c2cc(N(C)C)ccc2O1	.	.	.	62.9*	.	3.2
Cc1cc(C(=O)Nc2ccc(N3CCCC3)c(Cl)c2)ccc1[N+](=O)[O-]	1.1	-20.6	13.8	67.4*	0.2	2.2
SMILES	HKDC1 inhibitor	G6PDH counter	Diaphorase inh	PfGluPho inh	Tb hexokinase	PfG6PD confirm	others
CCCn1c2ccccc2c2cnn(CC(=O)NCCCN3CCN(c4ccccc4)CC3)c(=O)c21	0.4	.	.	9.6	.	.
Cc1ccc(C2(C)NC(=O)N(CC(=O)Nc3nc(-c4ccccn4)cs3)C2=O)cc1 (stereo not drawn)	7.9	.	.	72.1*	.	36.0
CC(=O)c1cnn(-c2c(Cl)cc(Cl)cc2Cl)c1C	-1.3	.	.	8.4	1.7	.
CCOC(=O)c1c(OCC)[nH]c2c1cc(O)c1ccccc12	26.6	7.7	74.0*	68.8*	5.8	48.5*	Diaphorase 10uM=21.0;Diaphorase 30uM=24.8
Cc1[nH]c(=O)n(C(C)C)c(=O)c1Br	-1.2	.	.	-17.7	.	.
Cc1nnc(NC(=O)CSc2nnc(CC(=O)Nc3ccccc3Cl)n2C)s1	-6.6	.	.	-29.8	.	.
Cc1ccc(S(=O)(=O)N2[C@@H](c3cccc(Cl)c3)C(C(=O)O)=CC[C@H]2c2ccc(C(C)C)cc2)cc1	11.6	.	.	-11.8	.	.
CC(C)(C)c1ccc(-c2n[nH]c(=S)n2/N=C/c2ccncc2)cc1	1.8	6.0	9.3	7.7	-3.6	.
O=C(CBr)c1ccc([N+](=O)[O-])c(CS(=O)(=O)c2ccc(Cl)cc2)c1	1.7	.	.	80.4*	.	73.8*	Diaphorase 10uM=29.7;Diaphorase 30uM=16.5
COc1ccccc1NS(=O)(=O)c1cc(NC(=O)c2ccc(Cl)nc2)ccc1N1CCCC1	-3.7	.	.	71.9*	.	49.6*	Diaphorase 10uM=-3.1;Diaphorase 30uM=-1.0
CCOc1ccccc1OCc1nn2c(COc3ccccc3)nnc2s1	-16.5	-30.0	16.7	68.9*	1.8	27.1
Nn1c(SCC(=O)N2CCCC2)nnc1-c1cccs1	.	.	.	5.8	.	.
Cc1ccc(S(=O)(=O)/N=C2/C=C(C3C(=O)CC(C)(C)CC3=O)C(=O)c3ccccc32)cc1	28.1	45.3	34.4	72.4*	-9.3	73.4*	Diaphorase 10uM=43.3;Diaphorase 30uM=45.5
CC(=O)OCCCNc1cc(Sc2ccc(C)cc2)c2nonc2c1[N+](=O)[O-]	2.7	-23.7	34.5	17.2	-5.9	.
CNC(=O)C[C@H]1C(=O)N(c2ccc(Br)cc2)C[C@@H]1C	.	.	.	-5.6	.	.
O=C1CCCC2=C1C(c1ccc(Cl)cc1)C1C(=O)c3ccccc3C1=N2 (stereo not drawn)	-0.7	4.9	23.8	71.6*	-4.3	35.8
Cc1ccc(S(=O)(=O)NNc2ccccc2)cc1	-7.9	0.7	26.3	65.0*	1.6	46.9*	Diaphorase 10uM=41.8;Diaphorase 30uM=19.2
CN(C)C1=NCCN1CCC1CCCCC1	0.0	.	.	-9.8	.	.
Cc1ccc(-c2ccc(/C=N/NC(N)=S)o2)cc1	-5.7	.	.	61.6*	-40.7	16.0
CCN(CC)c1ccc(C(=O)NNC(=O)CCNC(=O)c2ccccc2)cc1	-0.2	.	.	-14.0	.	.
COc1ccc(N2CC(O)=C(c3nc4ccccc4s3)C2=N)c(OC)c1	2.7	-29.1	13.1	64.0*	-4.7	42.5
COc1ccccc1NS(=O)(=O)c1cc(NC(=O)C2CCC2)ccc1N1CCCCC1	-3.3	.	.	60.0*	-5.2	26.9
Nc1nc2c(s1)CCc1ccccc1-2	16.3	.	.	36.8	.	.
CN1CCN(C(=O)c2sc(=S)n(-c3ccccc3)c2N)CC1	-5.4	-9.1	15.9	82.3*	-26.6	83.4*	Diaphorase 10uM=19.2;Diaphorase 30uM=-7.3
CCn1cc(CN2CCC(n3nccc3NC(=O)c3ccccc3C)CC2)c(C)n1	-5.2	.	.	-0.1	.	.

High-throughput results (PubChem)
